Experiments:
Plasmodium falciparum [1] = assay: Antimalarial activity against Plasmodium falciparum K1; format: functional, organism-based
Summary of the method: (§1)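 Parasites kept in continuous culture in human erythrocytes (2–5%) in RPMI 1640 with 25 mM HEPES, 32 mM NaHCO3 and 10% human serum, gassed 3% O2/4% CO2/93% N2. 48 h assay: 1% initial parasitemia, 5% hematocrit, ethanol stocks (final <1% ethanol); [3H]hypoxanthine added after 24 h at 37 °C, counted after further 24 h. IC50 by probit interpolation; triplicate.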

Plasmodium falciparum [2] = assay: Antimalarial activity against Plasmodium falciparum HB3; format: functional, organism-based; summary of the method: as §1

Row | SMILES | IC50 (Plasmodium falciparum [1]) [nM] | IC50 (Plasmodium falciparum [2]) [nM]
1 | CCNCCO[C@H]1OC2O[C@@]3(C)CC[C@H]4[C@H](C)CCC([C@H]1C)[C@@]24OO3 (stereo partly specified) | 4.1 | 4.1
2 | C[C@@H]1CCC2[C@@H](C)[C@@H](OCc3ccc(CN4CCOCC4)cc3)OC3O[C@@]4(C)CC[C@@H]1[C@]32OO4 (stereo partly specified) | 35 | 50
3 | C[C@@H]1CCC2[C@@H](C)[C@@H](OCc3ccc(CN4CCCCC4)cc3)OC3O[C@@]4(C)CC[C@@H]1[C@]32OO4 (stereo partly specified) | 9.8 | 12.2
4 | CCN(CC)Cc1ccc(CO[C@H]2OC3O[C@@]4(C)CC[C@H]5[C@H](C)CCC([C@H]2C)[C@@]35OO4)cc1 (stereo partly specified) | 1.4 | 3.1
5 | C[C@@H]1CCC2[C@@H](C)[C@@H](OCc3ccc(CO)cc3)OC3O[C@@]4(C)CC[C@@H]1[C@]32OO4 (stereo partly specified) | 4.4 | 4.2
6 | CNCCO[C@H]1OC2O[C@@]3(C)CC[C@H]4[C@H](C)CCC([C@H]1C)[C@@]24OO3 (stereo partly specified) | 2.4 | 2.7
7 | C[C@@H]1CCC2[C@@H](C)[C@@H](OCc3ccc(CN4CCCC4)cc3)OC3O[C@@]4(C)CC[C@@H]1[C@]32OO4 (stereo partly specified) | 2.3 | 2.3
8 | C[C@@H]1CC[C@H]2[C@@H](C)C(=O)O[C@@H]3O[C@@]4(C)CC[C@@H]1[C@]32OO4 [ARTEMISININ] | 6.4 | 7.3
